Assay results: paper PMC9597438 (Journal of Ginseng Research, 2022)

Tests used:
Hep3B cells = assay: Cytotoxic; type: cell-based, human; conditions: 24 h, concentrations as high as 30 μM
How it was run: (§1)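 Hep3B cells in DMEM/10% FBS (5×10^4/well) adhered for 12 h under normoxia. They were exposed for 24 h to final 0.3, 1, 3, 10 and 30 µM, triplicate wells per level. MTT was added for 4 h in the dark, formazan was dissolved in DMSO with 10 min shaking, and absorbance was read at 492 nm. Mean ± SD, n = 3.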

[1] = system: HIF-1α protein expression in HeLa cells; assay: Western blotting of HIF-1α in HeLa cells; type: cell-based, human; conditions: 1% O2, 12 h, 3, 10, 30 μM, nuclear extract
How it was run: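 HeLa cells were held 12 h under normoxia or hypoxia (1% O₂) with 3, 10 or 30 µM. Nuclear extracts were quantified by BCA, and 30 µg per lane was resolved by SDS-PAGE and transferred to PVDF. Membranes were blocked in 5% nonfat milk, probed with anti-HIF-1α overnight at 4 °C, then secondary for 2 h, and detected by chemiluminescence. Three independent experiments.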

[2] = system: HeLa cervical cancer xenograft; assay: In vivo antitumor activity, HeLa cervical cancer xenograft; parameters: species or system athymic Nu/Nu nude mice; conditions: nude mice with HeLa tumors, ip, vs control, p < 0.001
HeLa cells [3] = assay: EdU labeling and immunofluorescence; type: cell-based, human; conditions: HeLa cells, 3, 10, 30 μM, 12 h
How it was run: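 HeLa cells (5×10^4/well) were plated for 24 h and treated with 3, 10 or 30 µM for 12 h. EdU was pulsed for 1 h. Cells were fixed in 4% paraformaldehyde for 30 min, permeabilised in 0.5% Triton X-100 for 10 min and reacted in 1× Apollo cocktail for 30 min. Nuclei were counterstained with Hoechst 33342 and imaged by fluorescence microscopy.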

[4] = system: cleaved caspase-3 expression in HeLa cells; assay: Western blotting of cleaved caspase-3 in HeLa cells; type: cell-based, human; conditions: HeLa cells, 3, 10, 30 μM, 12 h, concentration-dependent
How it was run: (§2)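 HeLa cells were treated with or without 3, 10 or 30 µM for 12 h. Whole-cell extracts were separated by SDS-PAGE, transferred to PVDF and blocked in 5% nonfat milk. Blots were probed overnight at 4 °C for the named protein (Bax, Bcl-2, MMP-9 or cleaved caspase-3), then secondary for 2 h, with chemiluminescent detection. Three independent experiments.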

[5] = system: HIF-1β expression in HeLa cells; assay: Western blotting of HIF-1β in HeLa cells; type: cell-based, human; conditions: hypoxia, 12 h, whole-cell lysates
How it was run: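 HeLa cells were held 12 h under normoxia or hypoxia (1% O₂) at the indicated concentrations. Whole-cell lysates were run on SDS-PAGE, transferred to PVDF and blocked in 5% milk. Anti-HIF-1β ran overnight at 4 °C, secondary 2 h, chemiluminescent detection. Three independent experiments.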

HeLa cells [6] = assay: Cell migration assay; type: cell-based, human; conditions: 3, 10, 30 μM, 12 h, vs control group
How it was run: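 Scratch assay: HeLa cells (1×10^5/well) adhered for 24 h, were scratched with a sterile pipette tip, washed three times in PBS and switched to serum-free medium. Cells got 3, 10 or 30 µM for 12 h. The same fields were imaged at 200×, and migration was scored as final versus initial gap width.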

HeLa cells [7] = assay: Colony formation assay; type: cell-based, human; conditions: HeLa cells, 3, 10, 30 μM, 10 days
How it was run: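 HeLa cells (1×10^3/well, 6-well) were plated for 12 h and given fresh medium with 3, 10 or 30 µM. They grew 10 days until colonies were visible, then were fixed in 10% formaldehyde, stained with 1% crystal violet, washed in PBS and air-dried.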

[8] = system: MMP-9 expression in HeLa cells; assay: Western blotting of MMP-9 in HeLa cells; type: cell-based, human; conditions: 10 μM, 12 h
How it was run: as §2

[9] = system: Bcl-2 expression in HeLa cells; assay: Western blotting of Bcl-2 in HeLa cells; type: cell-based, human; conditions: HeLa cells, 3, 10, 30 μM, 12 h, vs control group
How it was run: as §2

HeLa cells [10] = assay: Apoptosis assay; type: cell-based, human
How it was run: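 HeLa cells (5×10^5/well) adhered for 24 h, then were exposed to 3, 10 or 30 µM for 24 h per methods; the legend gives 12 h under hypoxia. Cells were washed twice in PBS and taken into binding buffer (10 mM HEPES pH 7.4, 140 mM NaCl, 2.5 mM CaCl₂). They were stained with Annexin V-FITC and 2 µg/mL propidium iodide, 15 min, 37 °C, dark, then read by flow cytometry.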

[11] = system: Bax expression in HeLa cells; assay: Western blotting of Bax in HeLa cells; type: cell-based, human; conditions: HeLa cells, 3, 10, 30 μM, 12 h, vs control group
How it was run: as §2

[12] = system: nuclear accumulation of HIF-1α in HeLa cells; assay: Immunofluorescence staining of HIF-1α; type: cell-based, human; conditions: 1% O2, 12 h, 30 μM
How it was run: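 HeLa cells (1×10^4/well) adhered for 24 h and were held under normoxia or hypoxia (1% O₂) for 12 h with or without 30 µM. Processing: 4% paraformaldehyde at room temperature for 30 min, 0.2% Triton X-100, 5% BSA block for 30 min. Anti-HIF-1α ran overnight at 4 °C, secondary 30 min at room temperature, DAPI 30 min. Imaged by fluorescence microscopy at 400×.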

HeLa cells [13] = assay: Transwell invasion assay; type: cell-based, human; conditions: HeLa cells, 3, 10, 30 μM, vs control
How it was run: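 Matrigel-coated Transwell inserts were loaded with HeLa cells pretreated with or without 3, 10 or 30 µM, in serum-free DMEM in the upper chamber; the legend gives 12 h exposure. The lower chamber held DMEM with 10% FBS. After 24 h invasion at 37 °C, cells on the lower side were fixed in 4% paraformaldehyde, stained with 0.1% crystal violet and photographed at 200×.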

[14] = system: HIF-1α transcriptional activity in Hep3B cells; assay: HRE luciferase reporter assay; type: cell-based, human
How it was run: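 Hep3B cells at 60–80% confluence were transfected with an HRE-luciferase plasmid (legend adds pRL-CMV) using Lipofectamine 2000 for 24 h. They were reseeded at 5×10^4/well for 24 h, then treated under hypoxia (1% O₂, 5% CO₂, 94% N₂, 37 °C) at final 0.3–30 µM, triplicate wells. Treatment ran 12–16 h per methods, 24 h per legend. Cells were lysed 1 h and luminescence read.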

[15] = system: VEGF protein expression in HeLa cells; assay: Western blotting of VEGF in HeLa cells; type: cell-based, human; conditions: hypoxia, 12 h
How it was run: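 After 12 h incubation under normoxia or hypoxia (1% O₂) at the indicated concentrations, HeLa cell protein was quantified by BCA and separated by SDS-PAGE onto PVDF. Blots were blocked in 5% milk and probed for VEGF overnight at 4 °C, then secondary 2 h, with chemiluminescent detection. Three independent experiments.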

Cytotoxic = type: cell-based, human; conditions: human, Hep3B cells
How it was run: as §1

Structure (SMILES)	cell viability (MTT) (Hep3B cells)	HIF-1α protein content [1]	tumor volume [2]	number of EdU-positive cells (HeLa cells [3])	expression levels of cleaved caspase-3 [4]	expression level of HIF-1β [5]	migration of HeLa cells (scratch assay) (HeLa cells [6])	colony formation of cells (HeLa cells [7])	expression levels of MMP-9 [8]	levels of Bcl-2 [9]	percentage of total apoptotic (early and late) cells (HeLa cells [10]; 3 μM)	percentage of total apoptotic (early and late) cells (HeLa cells [10]; 10 μM)	percentage of total apoptotic (early and late) cells (HeLa cells [10]; 30 μM)	expression levels of Bax [11]	HIF-1α expression in the nucleus [12]	number of tumor cells that crossed the transwell chamber (invasion) (HeLa cells [13])	transcriptional activity of HIF-1α (HRE-mediated reporter gene expression) ([14]; hypoxia (1% oxygen), from 0.3 μM upward)	efficacy (HIF-1α transcription inhibition) relative to 20(R)-panaxotriol ([14]; ratio of IC50 values)	VEGF protein expression levels [15]	IC50 at 24 h (Cytotoxic)
CC(C)(C)OC(=O)NCC(=O)OC1CCC2(C)C(C(O)CC3(C)C2CC(O)C2C(C4(C)CCCC(C)(C)O4)CCC23C)C1(C)C (centres unmarked) [A11, 6,12-dihydroxy-4,4,8,10,14-pentamethyl-17-(2,6,6-trimethyltetrahydro-2H-pyran-2-yl)hexadecahydro-1H-cyclopenta[a]phenanthren-3-yl (tert-butoxycarbonyl)glycinate]	no adverse effects on cell viability	dose-dependently reduced	significantly inhibit	concentration-dependently suppressed	significantly increased	almost no influence	decreased	apparently inhibited	significantly reduced	decreased	5.2%	14.0%	24.2%	increased	not detected	significantly reduced	dose-dependent inhibited	more than 100 times	dose-dependent decrease	–
CC1(C)CCCC(C)(C2CCC3(C)C2C(O)CC2C4(C)CCC(OC(=O)[C@@H](N)Cc5c[nH]c6ccccc56)C(C)(C)C4C(O)CC23C)O1 (some centres unmarked) [A13, 6,12-dihydroxy-4,4,8,10,14-pentamethyl-17-(2,6,6-trimethyltetrahydro-2H-pyran-2-yl)hexadecahydro-1H-cyclopenta[a]phenanthren-3-yl tryptophanate]	–	–	–	–	–	–	–	–	–	–	–	–	–	–	–	–	–	–	–	6.99 µM
